Assay [1] concerns the target Aldo-keto reductase family 1 member B1 (Bos taurus) (UniProt P16116). The assay can be described thus: Inhibition of bovine lens ALR2 at 25 uM. Particulars: Lens of camera-type eye.
Assay [2] deals with Aldo-keto reductase family 1 member B1 (Bos taurus, UniProt P16116). Kind of assay: Inhibition of bovine lens ALR2. Also on record: species or system Lens of camera-type eye. Summed up: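 ALR2 was purified from bovine lens by DE-52 ion exchange and Matrex Orange A affinity chromatography (0.8 U/mg). Assay at 37 °C with 4.67 mM D,L-glyceraldehyde and 0.11 mM NADPH in 0.25 M sodium phosphate pH 6.8, 0.38 M ammonium sulfate and 0.5 mM EDTA, with 1% (v/v) DMSO. IC50 was fitted by nonlinear one-site competition on log dose-inhibition curves from ≥7 concentrations; 95% confidence limits given.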

A further assay has as its system Brain. The assay can be described thus: Antioxidant activity against FeCl3/ascorbic acid-induced lipid peroxidation in rat brain homogenate at 100 uM by TBARS assay. Format: functional, tissue-based. The method in brief: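 Fresh rat brain homogenised 10% (w/v) in phosphate buffer pH 7.4. Homogenate was incubated with 20 µM FeCl3 and 100 µM ascorbic acid (final) plus compound (100 uM) or α-tocopherol for 30 min at 37 °C. Thiobarbituric acid/HCl was added, then boiling, n-butanol extraction and A532 read. Values are nmol MDA/10 mg wet tissue from a tetramethoxypropane standard curve; mean ± S.E.M., ≥2 determinations in triplicate.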

Active and inactive are the calls of the source. The rule behind the calls is not given here.

The record followed here is ChEMBL document CHEMBL1795263, “Identification of 5-arylidene-4-thiazolidinone derivatives endowed with dual activity as aldose reductase inhibitors and antioxidant agents for the treatment of diabetic complications” (Eur J Med Chem, 2011).

In general, inhibition refers to the relative decrease from the control value, in per cent. By IC50 is commonly meant the point on the concentration scale where inhibition reaches its midpoint. High values mean lower potency, low ones higher potency.

`O=C1NC(=O)/C(=C/c2ccc(/C=C/c3ccccc3)cc2)S1`: the inhibition result in assay [1] is “inactive”.

The compound `O=C(O)CN1C(=O)S/C(=C\c2ccc(/C=C/c3ccc(C(F)(F)F)cc3)cc2)C1=O` came in with a half-maximal inhibitory concentration (IC50) in assay [2] of 1250 nM. Also, in the assay with Brain, the result was Active.

As for `COc1ccc(/C=C/c2ccc(/C=C3\SC(=O)NC3=O)cc2)cc1`, the inhibition entry in assay [1] was “inactive”. `O=C(O)CN1C(=O)S/C(=C\c2ccc(Oc3ccccc3)cc2)C1=O`: in assay [2], 70 nM corresponded to half-maximal inhibition (IC50). In assay [1], `COc1ccc(/C=C/C=C2/SC(=O)NC2=O)cc1` displayed an inhibition of 51%. In the case of `Cc1ccc(/C=C/c2ccc(/C=C3\SC(=O)N(CC(=O)O)C3=O)cc2)cc1`, the IC50 in assay [2] stood at 350 nM. Besides, the outcome with Brain was Active. In turn, `O=C(O)CN1C(=O)S/C(=C\c2ccc(/C=C/c3ccccc3)cc2)C1=O` came in with an IC50 in assay [2] of 270 nM. The outcome with Brain was Active. As to `O=C(O)CN1C(=O)S/C(=C\C=C\c2ccccc2)C1=O`, in assay [2], the IC50 turned out to be 1320 nM. Further, the outcome in the assay with Brain was Active. In assay [2], `O=C(O)CN1C(=O)/C(=C\c2ccc(OCc3ccccc3)cc2)S/C1=N\c1ccccc1` showed an IC50 of 4900 nM. In the case of `O=C(O)CN1C(=O)/C(=C\c2ccc3ccccc3c2)S/C1=N\c1ccccc1`, the IC50 in assay [2] came out at 2700 nM. Turning to `Cc1ccc(/C=C/C=C2/SC(=O)NC2=O)cc1`, in assay [1], the inhibition amounted to 46%.

For `O=C(O)CN1C(=O)S/C(=C\C=C\c2ccc(C(F)(F)F)cc2)C1=O`, in assay [2], the IC50 was 300 nM. The result with Brain was Active. Turning to `Cc1ccc(/C=C/C=C2\SC(=O)N(CC(=O)O)C2=O)cc1`, the IC50 in assay [2] worked out at 1050 nM. Besides, the outcome with Brain was Active. `O=C(O)CN1C(=O)/C(=C\c2ccc(Oc3ccccc3)cc2)S/C1=N\c1ccccc1` displayed an IC50 in assay [2] of 4400 nM. As to `O=C1NC(=O)/C(=C/C=C/c2ccc(C(F)(F)F)cc2)S1`, in assay [1], the inhibition was 65%. In assay [2], `COc1ccc(/C=C/c2ccc(/C=C3\SC(=O)N(CC(=O)O)C3=O)cc2)cc1` returned an IC50 of 250 nM. Moreover, in the assay on Brain, the outcome was Active. Taken in the same sequence, the figures for `COc1ccc(/C=C/C=C2\SC(=O)N(CC(=O)O)C2=O)cc1` were 850 nM and “Active”. Take `O=C1NC(=O)/C(=C/c2ccc(/C=C/c3ccc(C(F)(F)F)cc3)cc2)S1`: the inhibition in assay [1] was found to be 29%. Same read-out and setting: then `O=C1NC(=O)/C(=C\C=C\c2ccccc2)S1`, with 31%. On the same count and under the same terms, then `Cc1ccc(/C=C/c2ccc(/C=C3\SC(=O)NC3=O)cc2)cc1`, with 39%.
